# Measured values gathered from unrelated publications.
# Compare with care: the assays were run in different laboratories.
# Cell line: DU-145
# Read-out: cell growth or viability
Structure (SMILES),test,conditions,GI50 [nM]
COc1ccc(C(=O)/C=C/c2ccc(Cl)c(Cl)c2)cc1S(N)(=O)=O,SRB,48 h,3500
COc1ccc(-c2ccc(-c3ccc(C(=N)N)nc3)s2)cc1Cl,,,1770
CCOc1c(OC)cc(CN2CCc3cc(OS(N)(=O)=O)c(OC)cc3C2)cc1OC,WST-1,96 h,100
COc1ccc(C(=O)/C=C/c2cccnc2)cc1S(N)(=O)=O,SRB,48 h,11200
CCc1cc(CN2CCc3cc(OS(N)(=O)=O)c(OC)cc3C2)cc(CC)c1CC,WST-1,96 h,1800
COc1ccc(C(=O)/C=C/c2cccc(Br)c2)cc1S(N)(=O)=O,SRB,48 h,3600
COc1cc2c(cc1O)CCN(Cc1cc(Cl)c(OC)c(OC)c1)C2,WST-1,96 h,900
COc1cc2c(cc1O)CCN(S(=O)(=O)c1ccccc1OC)C2,WST-1,96 h,> 100000
COc1ccc(C(=O)/C=C/c2ccc3ccccc3c2)cc1S(N)(=O)=O,SRB,48 h,3300
S=C([S][Au-][P+](CCCCCC[P+]([Au-][S]C(=S)n1cccn1)(c1ccccc1)c1ccccc1)(c1ccccc1)c1ccccc1)n1cccn1,,,1310
COc1ccc(C(=O)/C=C/c2cc3c(cc2Br)OCO3)cc1S(N)(=O)=O,SRB,48 h,3700
COc1cc2c(cc1O)CCN(Cc1cccc(NS(C)(=O)=O)c1)C2,WST-1,96 h,> 100000
COc1cccc(Oc2ccccc2NC(=O)CNC(=O)c2cccc3ccccc23)c1,SRB,48 h,708
COc1ccc(OC)c(CN2CCc3cc(OS(N)(=O)=O)c(OC)cc3C2)c1,WST-1,96 h,2610
COc1cc2c(cc1OS(N)(=O)=O)CCN(Cc1cc(Cl)c(OC)c(OC)c1)C2,WST-1,96 h,40
COc1cc2c(cc1OS(N)(=O)=O)CCN(Cc1ccc(OC)c(OC)c1OC)C2,WST-1,96 h,17000
COc1cc2c(cc1O)CCN(Cc1cc(Br)c(OC)c(OC)c1)C2,WST-1,96 h,300
COc1ccc(C(=O)/C=C/c2cccc(Cl)c2Cl)cc1S(N)(=O)=O,SRB,48 h,2900
COc1cccc(S(=O)(=O)N2CCc3cc(OS(N)(=O)=O)c(OC)cc3C2)c1,WST-1,96 h,56700
